# Laboratory results from ChEMBL document CHEMBL5236607, “Membrane-Active Cyclic Amphiphilic Peptides: Broad-Spectrum Antibacterial Activity Alone and in Combination with Antibiotics” (J Med Chem, 2022).
# Calls of active or inactive are those of the source. No cut-off for these calls is given here. Peptide text beside a SMILES is read from it.
# Legend:
# [1] = test system: Klebsiella pneumoniae; assay: Antibacterial activity against multidrug resistant Klebsiella pneumoniae 1188718 after 24 hrs by microbroth dilution method; format: functional
# [2] = test system: Klebsiella pneumoniae; assay: Antibacterial activity against carbapenem resistant Klebsiella pneumoniae ATCC BAA 1705 after 24 hrs by microbroth dilution method; format: functional
# [3] = test system: Pseudomonas aeruginosa; assay: Synergistic antibacterial activity against Pseudomonas aeruginosa ATCC […] incubated for 24 hrs in presence of tobramycin by checkerboard assay; format: functional
# [4] = test system: Staphylococcus aureus; assay: Synergistic antibacterial activity against methicillin resistant Staphylococcus aureus ATCC BAA-1556 incubated for 24 hrs in presence of levofloxacin by checkerboard assay; format: functional
# Method in brief: (§1)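 Checkerboard assay. Inoculum from an LB overnight culture at 0.5 McFarland, diluted 1/150 in MH media. […] Incubated 37 °C for 24 h. FICI = MIC combination/MIC alone summed over both agents. Triplicate.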
# [5] = test system: Pseudomonas aeruginosa; assay: Synergistic antibacterial activity against Pseudomonas aeruginosa ATCC […] incubated for 24 hrs in presence of polymyxin B by checkerboard assay; format: functional; method in brief: as §1
# [6] = test system: Pseudomonas aeruginosa; assay: Synergistic antibacterial activity against Pseudomonas aeruginosa ATCC […] assessed as fractional inhibitory concentration index incubated for 24 hrs in presence of tobramycin by checkerboard assay; format: functional
# [7] = test system: Escherichia coli; assay: Synergistic antibacterial activity against Escherichia coli ATCC 25922 assessed as fractional inhibitory concentration index incubated for 24 hrs in presence of tobramycin by checkerboard assay; format: functional
# Method in brief: (§2)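 Checkerboard assay in MH broth. Inoculum from an LB overnight culture set to 0.5 McFarland and diluted 1/150. […] Each agent was also titrated alone. Incubation 24 h at 37 °C. FIC = combination MIC/individual MIC; FICI = sum of the FICs. Triplicate.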
# [8] = test system: Staphylococcus aureus; assay: Synergistic antibacterial activity against methicillin resistant Staphylococcus aureus ATCC BAA-1556 fractional inhibitory concentration index incubated for 24 hrs in presence of levofloxacin by checkerboard assay; format: functional; method in brief: as §1
# [9] = test system: Pseudomonas aeruginosa; assay: Synergistic antibacterial activity against Pseudomonas aeruginosa ATCC […] fractional inhibitory concentration index incubated for 24 hrs in presence of polymyxin B by checkerboard assay; format: functional
# [10] = test system: Klebsiella pneumoniae; assay: Synergistic antibacterial activity against Klebsiella pneumoniae ATCC BAA-1705 fractional inhibitory concentration index incubated for 24 hrs in presence of meropenem by checkerboard assay; format: functional; method in brief: as §2
# [11] = test system: Staphylococcus aureus; assay: Synergistic antibacterial activity against methicillin resistant Staphylococcus aureus ATCC BAA-1556 assessed as fractional inhibitory concentration incubated for 24 hrs in presence of tobramycin by checkerboard assay; format: functional; method in brief: as §1
# [12] = test system: Pseudomonas aeruginosa; assay: Synergistic antibacterial activity against Pseudomonas aeruginosa ATCC […] assessed as fractional inhibitory concentration incubated for 24 hrs in presence of tobramycin by checkerboard assay; format: functional
# [13] = test system: Escherichia coli; assay: Synergistic antibacterial activity against Escherichia coli ATCC 25922 assessed as fractional inhibitory concentration incubated for 24 hrs in presence of tobramycin by checkerboard assay; format: functional; method in brief: as §2
# [14] = test system: Klebsiella pneumoniae; assay: Synergistic antibacterial activity against Klebsiella pneumoniae ATCC BAA-1705 fractional inhibitory concentration incubated for 24 hrs in presence of meropenem by checkerboard assay; format: functional; method in brief: as §2
# [15] = Therapeutic index, ratio of cytotoxicity against human HEKa to MIC for methicillin resistant Staphylococcus aureus
# [16] = test system: Staphylococcus aureus; assay: Bactericidal activity against methicillin resistant Staphylococcus aureus assessed as reduction in bacterial cells at MIC after […] by time kill assay; format: functional; set-up: scale not given: the % may be the effect or the level left
# [17] = test system: Staphylococcus aureus; assay: Bactericidal activity against methicillin resistant Staphylococcus aureus assessed as reduction in bacterial cells at 4 times MIC after 2 hrs by time kill assay; format: functional; set-up: scale not given: the % may be the effect or the level left
# Method in brief: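 Time-kill in Müller–Hinton media. […] Aliquots taken at 0–24 h, serially diluted and plated on MH agar. CFU counted after 24 h at 37 °C. Two independent experiments in triplicate.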
# [18] = Membrano-lytic effect in bacterial inner membrane mimic DOPC/DOPG (7:3) large unilamellar vesicles assessed as calcein leakage at 50 ug/ml measured after 90 mins by multimode microplate reader assay; format: cell membranes; settings: dose 50.0 µg/ml
# Method in brief: (§3)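 Calcein (70 mM) loaded into extruded 100 nm LUVs: DOPC:DOPG 7:3 (w/w) as the bacterial mimic, DOPC/cholesterol 10:1 (w/w) as the mammalian mimic. Free dye removed by gel filtration. Liposomes at 40 μM final lipid in PBS mixed 1:1 with peptide (5–50 μg/mL). Fluorescence (ex 490/em 520 nm) read every 10 min for 100 min; Triton X-100 defines 100% release. Triplicate.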
# [19] = Membrano-lytic effect in mammalian membrane mimic DOPC/cholesterol (10:1) large unilamellar vesicles assessed as calcein leakage measured at 5 to 50 microg/ml measured after 100 mins by multimode microplate reader assay; format: cell membranes; settings: dose 5-50 µg/ml; method in brief: as §3
# [20] = test system: Cell membrane; assay: Membrano-lytic activity against Escherichia coli assessed as change in morphology at 4 times MIC after 1 hr by SEM analysis; format: subcellular
# Method in brief: (§4)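 E. coli ATCC BAA-2452 from overnight culture, suspended at 10^7 CFU/mL in 10 mM PBS pH 7.4. […] Fixed in 4% glutaraldehyde in cacodylate buffer pH 7.4 for 3 h at 4 °C, ethanol-dehydrated, HMDS-dried, Au/Pd-coated, then imaged by FE-SEM.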
# [21] = test system: Cell membrane; assay: Membrano-lytic activity against methicillin resistant Staphylococcus aureus assessed as loss of membrane fluidity at 4 times MIC after 1 hr by SEM analysis; format: subcellular
# [22] = test system: Cell membrane; assay: Membrano-lytic activity against Escherichia coli assessed as loss of membrane fluidity at 4 times MIC after 1 hr by SEM analysis; format: subcellular; method in brief: as §4
# [23] = test system: Cell membrane; assay: Membrano-lytic activity against Escherichia coli assessed as membrane atrophy at 4 times MIC after 1 hr by SEM analysis; format: subcellular; method in brief: as §4
# [24] = test system: Staphylococcus aureus; assay: Induction of resistance development in Staphylococcus aureus ATCC 29213 assessed as increase in MIC by microtiter plate reader assay; format: functional, organism-based
# Method in brief: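 Serial passage resistance assay with 2-fold microdilution MICs in 96-well plates. Each passage takes the well with the highest concentration still permitting growth, adjusts it to 0.5 McFarland, and dilutes it to a final 5 × 10^5 CFU/mL for the next passage. Eighteen passages; MIC recorded at each. Triplicate.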
# [25] = test system: Escherichia coli; assay: Induction of resistance development in Escherichia coli ATCC 25922 assessed as increase in MIC by microtiter plate reader assay; format: functional, organism-based
# [26] = test system: Escherichia coli; assay: Synergistic antibacterial activity against Escherichia coli ATCC 25922 incubated for 24 hrs in presence of meropenem by checkerboard assay; format: functional; method in brief: as §2
# [27] = test system: Escherichia coli; assay: Synergistic antibacterial activity against Escherichia coli ATCC 25922 fractional inhibitory concentration index incubated for 24 hrs in presence of Ciprofloxacin by checkerboard assay; format: functional; method in brief: as §2
# [28] = test system: Escherichia coli; assay: Synergistic antibacterial activity against Escherichia coli ATCC 25922 fractional inhibitory concentration index incubated for 24 hrs in presence of metronidazole by checkerboard assay; format: functional; method in brief: as §2
# [29] = test system: Escherichia coli; assay: Synergistic antibacterial activity against Escherichia coli ATCC 25922 fractional inhibitory concentration index incubated for 24 hrs in presence of meropenem by checkerboard assay; format: functional; method in brief: as §1
# [30] = test system: Escherichia coli; assay: Synergistic antibacterial activity against Escherichia coli ATCC 25922 fractional inhibitory concentration incubated for 24 hrs in presence of Ciprofloxacin by checkerboard assay; format: functional; method in brief: as §2
# [31] = test system: Staphylococcus aureus; assay: Synergistic antibacterial activity against methicillin resistant Staphylococcus aureus ATCC BAA-1556 fractional inhibitory concentration incubated for 24 hrs in presence of polymyxin B by checkerboard assay; format: functional; method in brief: as §1
# [32] = test system: Escherichia coli; assay: Synergistic antibacterial activity against Escherichia coli ATCC 25922 fractional inhibitory concentration incubated for 24 hrs in presence of meropenem by checkerboard assay; format: functional; method in brief: as §1
compound,measurement,setting,value
N=C(N)NCCC[C@@H]1NC(=O)[C@H](CCCNC(=N)N)NC(=O)[C@H](CCCNC(=N)N)NC(=O)[C@H](Cc2c[nH]c3ccccc23)NC(=O)[C@H](Cc2c[nH]c3ccccc23)NC(=O)[C@H](Cc2c[nH]c3ccccc23)NC(=O)[C@H](Cc2c[nH]c3ccccc23)NC(=O)[C@H](CCCNC(=N)N)NC(=O)[C@H](CCCNC(=N)N)NC1=O,MIC,[1],> 64 µg/mL
same,MIC,[2],> 64 µg/mL
same,MIC,[3],0.125 µg/mL
same,MIC,[4],1 µg/mL
same,MIC,[5],0.125 µg/mL
same,fractional inhibitory concentration index (FICI),[6],0.5
same,fractional inhibitory concentration index (FICI),[7],0.5
same,fractional inhibitory concentration index (FICI),[8],0.5
same,fractional inhibitory concentration index (FICI),[9],0.375
same,fractional inhibitory concentration index (FICI),[10],0.5
same,FIC,[11],0.25
same,FIC,[12],0.25
same,FIC,[13],0.25
same,FIC,[14],0.25
same,TI,[15],63
same,Activity,[16],100%
same,Activity,[17],100%
same,Activity,[18],100%
same,Activity,[19],13%
same,Activity,[20],Active
same,Activity,[21],Active
same,Activity,[22],Active
same,Activity,[23],Active
same,Activity,[24],inactive
same,Activity,[25],inactive
N=C(N)NCCC[C@@H]1NC(=O)[C@H](CCCNC(=N)N)NC(=O)[C@H](CCCNC(=N)N)NC(=O)[C@H](CCCNC(=N)N)NC(=O)[C@H](Cc2c[nH]c3ccccc23)NC(=O)[C@H](Cc2c[nH]c3ccccc23)NC(=O)[C@H](Cc2c[nH]c3ccccc23)NC(=O)[C@H](Cc2c[nH]c3ccccc23)NC(=O)[C@H](CCCNC(=N)N)NC(=O)[C@H](CCCNC(=N)N)NC1=O (cyclo(RRRRRRWWWW)),MIC,[26],0.125 µg/mL
same,fractional inhibitory concentration index (FICI),[27],0.375
same,fractional inhibitory concentration index (FICI),[28],0.625
same,fractional inhibitory concentration index (FICI),[29],0.375
same,FIC,[30],0.125
same,FIC,[31],0.063
same,FIC,[32],0.125
